Experimental data published in PMC10125284 (ACS Bio & Med Chem Au, 2022).
“Also recorded” adds a separate entry of the source. Read-outs that look alike come from different tables or passages of the source.

Experiments:
Tar [1] = target: T1, Tar (Escherichia coli, UniProt P07017); assay: Microfluidic chemotaxis assay, UU1250 expressing Tar as sole receptor; format: cell-based; conditions: cells expressing Tar as sole receptor
Tsar [2] = target: T2, Tsar (Escherichia coli, UniProt P02942+P07017); assay: Microfluidic chemotaxis assay, UU1250 expressing hybrid Tsar as sole receptor; format: cell-based; conditions: cells expressing hybrid Tsar as sole receptor
T2 sequence (P02942 1-201): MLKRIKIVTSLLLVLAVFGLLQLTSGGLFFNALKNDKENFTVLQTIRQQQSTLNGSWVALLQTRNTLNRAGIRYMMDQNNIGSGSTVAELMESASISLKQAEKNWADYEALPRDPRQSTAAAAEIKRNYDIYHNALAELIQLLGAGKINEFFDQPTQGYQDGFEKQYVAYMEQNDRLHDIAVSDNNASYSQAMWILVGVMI
T2 sequence (P07017 200-553): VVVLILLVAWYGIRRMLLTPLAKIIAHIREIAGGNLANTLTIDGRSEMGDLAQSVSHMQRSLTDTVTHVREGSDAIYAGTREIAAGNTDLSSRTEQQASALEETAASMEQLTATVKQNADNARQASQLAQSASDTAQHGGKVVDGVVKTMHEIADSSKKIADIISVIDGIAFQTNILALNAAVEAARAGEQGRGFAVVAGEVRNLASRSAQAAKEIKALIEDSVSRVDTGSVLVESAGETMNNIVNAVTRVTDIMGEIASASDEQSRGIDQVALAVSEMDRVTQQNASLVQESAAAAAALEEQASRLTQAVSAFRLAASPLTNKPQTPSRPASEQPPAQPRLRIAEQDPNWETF

Tsr-LBD [3] = target: T3, Tsr-LBD (Escherichia coli, UniProt P02942); assay: Microscale thermophoresis; format: binding; conditions: for binding to Tsr-LBD in competition (MST): pocket saturated with high concentration of L-serine (25 mM)
T3 sequence (P02942 30-190): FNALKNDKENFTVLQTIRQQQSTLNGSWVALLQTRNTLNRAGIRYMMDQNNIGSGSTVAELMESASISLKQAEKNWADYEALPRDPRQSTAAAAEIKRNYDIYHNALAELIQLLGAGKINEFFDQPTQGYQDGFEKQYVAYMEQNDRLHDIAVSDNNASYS
Outline: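 Tsr residues 30-190 carrying an N-terminal 6×His tag were expressed in E. coli after 1 mM IPTG induction for 6 h at 28 °C. The protein was purified by Ni affinity and gel filtration (50 mM Tris-HCl pH 8.0, 200 mM NaCl) and labelled with a RED-tris-NTA His-tag dye. Compound serial dilutions in HEPES buffer were mixed 1:1 with protein and read in capillaries at 60% excitation and 20% MST power. Kd came from dose-response fits of normalised traces, temperature-jump/thermophoresis mode.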

Tsr [4] = target: T4, Tsr (Escherichia coli, UniProt P02942); assay: Microfluidic chemotaxis assay, UU1250 expressing Tsr as sole receptor; format: cell-based; conditions: UU1250 expressing wild-type Tsr as sole receptor and GFP
T4 sequence (P02942 whole entry): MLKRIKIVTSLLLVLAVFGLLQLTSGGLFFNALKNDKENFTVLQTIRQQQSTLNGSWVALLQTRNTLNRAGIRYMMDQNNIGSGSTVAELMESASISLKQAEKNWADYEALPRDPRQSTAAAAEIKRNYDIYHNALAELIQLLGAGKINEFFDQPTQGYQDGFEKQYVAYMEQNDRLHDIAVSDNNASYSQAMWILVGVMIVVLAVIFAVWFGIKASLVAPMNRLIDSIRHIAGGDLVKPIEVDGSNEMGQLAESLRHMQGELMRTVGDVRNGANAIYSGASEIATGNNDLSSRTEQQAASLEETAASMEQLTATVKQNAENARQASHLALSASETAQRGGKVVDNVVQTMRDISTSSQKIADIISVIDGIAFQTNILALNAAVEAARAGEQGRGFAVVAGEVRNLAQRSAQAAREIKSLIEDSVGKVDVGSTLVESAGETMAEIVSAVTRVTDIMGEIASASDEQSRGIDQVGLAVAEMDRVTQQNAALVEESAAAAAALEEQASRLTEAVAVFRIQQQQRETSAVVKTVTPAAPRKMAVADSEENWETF

Tsr^N68A [5] = target: T5, Tsr^N68A (Escherichia coli, UniProt P02942, N68A); assay: Microfluidic chemotaxis assay, cells expressing Tsr^N68A as sole receptor; format: cell-based
T5 sequence (P02942 whole entry N68A): as the sequence (P02942 whole entry) above, with N68A counted along it

Tasr [6] = target: T6, Tasr (Escherichia coli, UniProt P02942+P07017); assay: Microfluidic chemotaxis assay, UU1250 expressing hybrid Tasr as sole receptor; format: cell-based; conditions: cells expressing hybrid Tasr as sole receptor
T6 sequence (P07017 1-199): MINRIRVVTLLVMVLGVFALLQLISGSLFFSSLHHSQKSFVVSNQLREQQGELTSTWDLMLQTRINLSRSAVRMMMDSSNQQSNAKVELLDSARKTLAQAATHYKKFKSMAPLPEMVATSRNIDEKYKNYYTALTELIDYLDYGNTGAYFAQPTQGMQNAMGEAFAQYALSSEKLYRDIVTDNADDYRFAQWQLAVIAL
T6 sequence (P02942 202-551): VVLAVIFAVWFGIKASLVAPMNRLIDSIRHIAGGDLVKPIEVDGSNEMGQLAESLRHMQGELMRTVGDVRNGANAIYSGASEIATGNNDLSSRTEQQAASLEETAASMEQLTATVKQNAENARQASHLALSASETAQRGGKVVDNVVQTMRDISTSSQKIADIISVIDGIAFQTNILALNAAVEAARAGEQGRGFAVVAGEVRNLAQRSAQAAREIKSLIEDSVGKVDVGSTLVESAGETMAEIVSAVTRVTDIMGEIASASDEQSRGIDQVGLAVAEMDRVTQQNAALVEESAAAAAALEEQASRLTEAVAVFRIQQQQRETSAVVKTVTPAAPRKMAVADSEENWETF

Tsr^R64A = Tsr^R64A (Escherichia coli, UniProt P02942, R64A); assay: Microfluidic chemotaxis assay, cells expressing Tsr^R64A as sole receptor; format: cell-based
Tsr^R64A, sequence (P02942 whole entry R64A): as the sequence (P02942 whole entry) above, with R64A counted along it

Tasr [7] = target: T6, Tasr; assay: FRET assay, cells expressing Tasr as sole receptor; format: cell-based
Tsr^R64AN68A = Tsr^R64AN68A (Escherichia coli, UniProt P02942, N68A/R64A); assay: Microfluidic chemotaxis assay, cells expressing Tsr^R64AN68A as sole receptor; format: cell-based
Tsr^R64AN68A, sequence (P02942 whole entry R64A/N68A): as the sequence (P02942 whole entry) above, with R64A, N68A counted along it

wild-type RP437 = assay: FRET assay, wild-type RP437; format: cell-based, Escherichia coli
Tsr [8] = target: T4, Tsr; assay: FRET; format: cell-based; conditions: for effect of adaptation to L-serine on FRET response to ligand: Tsr adapted to 200 μM L-serine; for FRET response (kinase activity): Tsr as sole receptor, buffer-adapted
[9] = test system: wild-type E. coli strain RP437; assay: Microfluidic chemotaxis assay, wild-type strain RP437; format: cell-based, Escherichia coli; conditions: wild-type E. coli RP437, all five chemoreceptors
Tar [10] = target: T1, Tar; assay: FRET assay, cells expressing Tar as sole receptor; format: cell-based
Tsar [11] = target: T2, Tsar; assay: FRET assay, cells expressing Tsar as sole receptor; format: cell-based
Tsr^N68A [12] = target: T5, Tsr^N68A; assay: FRET assay, cells expressing Tsr^N68A as sole receptor; format: cell-based
Tsr-LBD [13] = target: T3, Tsr-LBD; conditions: read-out: Kd, previously reported; cited from earlier work

T1 sequence (P07017 whole entry): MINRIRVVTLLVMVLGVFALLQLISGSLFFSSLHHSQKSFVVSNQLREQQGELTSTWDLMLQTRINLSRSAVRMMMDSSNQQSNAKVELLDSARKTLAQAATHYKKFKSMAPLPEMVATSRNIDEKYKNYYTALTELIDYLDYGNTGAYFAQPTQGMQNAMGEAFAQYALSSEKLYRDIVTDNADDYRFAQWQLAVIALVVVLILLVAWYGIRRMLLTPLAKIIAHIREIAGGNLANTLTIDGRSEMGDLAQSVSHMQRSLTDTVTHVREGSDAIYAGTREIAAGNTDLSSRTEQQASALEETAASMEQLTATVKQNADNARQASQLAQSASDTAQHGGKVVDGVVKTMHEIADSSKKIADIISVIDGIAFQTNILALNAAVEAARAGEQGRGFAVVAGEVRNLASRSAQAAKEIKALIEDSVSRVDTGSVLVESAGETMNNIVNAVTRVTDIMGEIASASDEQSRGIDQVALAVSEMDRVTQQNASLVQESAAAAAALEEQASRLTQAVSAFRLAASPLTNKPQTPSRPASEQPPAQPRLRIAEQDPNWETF

NC1(C(=O)O)CCCCC1 [ACHC, 1-aminocyclohexanecarboxylic acid]
chemotactic response (microfluidic) (Tar [1]): did not show obvious responses
chemotactic response (microfluidic) (Tsar [2]): robust repellent responses
Kd (Tsr-LBD [3]): 10.6 ± 2.4 mM
binding to Tsr-LBD in competition (MST) (Tsr-LBD [3]): could not bind
chemotactic response (microfluidic) (Tsr [4]): robust repellent response
chemotactic response (microfluidic), compared with wild-type Tsr (Tsr^N68A [5]): weaker repellent responses; also recorded: weak repellent response
chemotactic response (microfluidic) (Tasr [6]): did not show obvious responses
chemotactic response (microfluidic), compared with wild-type Tsr (Tsr^R64A): weaker repellent responses
FRET response (Tasr [7]): no or only a weak response
chemotactic response (microfluidic), compared with wild-type Tsr (Tsr^R64AN68A): weaker repellent responses
FRET response (wild-type RP437): repellent response
effect of adaptation to L-serine on FRET response to ligand (Tsr [8]): significantly inhibited
FRET response (kinase activity) (Tsr [8]): repellent response
chemotactic response (microfluidic) [9]: robust repellent responses
FRET response (Tar [10]): no or only a weak response
FRET response (Tsar [11]): repellent response

CC(C)C[C@H](N)C(=O)O [L-leucine]
chemotactic response (microfluidic) (Tar [1]): no response
chemotactic response (microfluidic) (Tsar [2]): repellent responses
Kd (Tsr-LBD [3]): 23.6 ± 6.8 mM
binding to Tsr-LBD in competition (MST) (Tsr-LBD [3]): could not bind
chemotactic response (microfluidic) (Tsr [4]): repellent response
FRET response (Tsr^N68A [12]): strong attractant response
chemotactic response (microfluidic), compared with wild-type Tsr (Tsr^N68A [5]): attractant response
chemotactic response (microfluidic) (Tasr [6]): no response
chemotactic response (microfluidic), compared with wild-type Tsr (Tsr^R64A): no response or much weaker responses
chemotactic response (microfluidic), compared with wild-type Tsr (Tsr^R64AN68A): no response or much weaker responses
effect of adaptation to L-serine on FRET response to ligand (Tsr [8]): significantly inhibited
FRET response (kinase activity) (Tsr [8]): repellent response
chemotactic response (microfluidic) [9]: repellent responses

N[C@@H](CO)C(=O)O [L-serine]
Kd (Tsr-LBD [3]): 0.207 mM
chemotactic response (microfluidic) (Tsr [4]): drifted up the L-serine gradient
chemotactic response (microfluidic), compared with wild-type Tsr (Tsr^N68A [5]): weaker attractant responses
chemotactic response (microfluidic), compared with wild-type Tsr (Tsr^R64A): weaker attractant responses
Kd (Tsr-LBD [13]): 0.0356 mM
chemotactic response (microfluidic), compared with wild-type Tsr (Tsr^R64AN68A): weaker attractant responses
FRET response (kinase activity) (Tsr [8]): attractant response
